# Test results as given in ChEMBL document CHEMBL5724801, “EUbOPEN Chemogenomics Library - Multiplex” (2024).
# Values joined by “and” are separate entries in the source; they are usually repeats but may differ in a detail not shown here. Identical values can stand only once.
# System: U2OS
# Assay: Multiplex assay against U2OS
# Format: toxicity, cell-based
# Conditions: human
# In short: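 With compound added, live cells were imaged on a CQ1 microscope at 37°C and 5% CO2; staining with Hoechst33342, BioTracker Green Microtubule Cytoskeleton Dye, MitoTracker Red and Annexin V Alexa Fluor 680 had been done at seeding. The CellPathfinder machine-learning gating scheme split cells into Hoechst high-intensity objects or normal cells, normal cells into healthy, pyknosed or fragmented nuclei, and pyknosed cells into mitotic or apoptotic. The tubulin, mitochondrial-mass and membrane-permeability phenotypes are per cents of healthy-nucleus cells.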
# [1] = 12 h, 1 µM, compound concentration 1 uM
# [2] = 12 h, 10 µM, compound concentration 10 uM
# [3] = 24 h, 1 µM, compound concentration 1 uM
# [4] = 24 h, 10 µM, compound concentration 10 uM
# [5] = 48 h, 1 µM, compound concentration 1 uM
# [6] = 48 h, 10 µM, compound concentration 10 uM
compound,measurement,setting,value
N#Cc1ccnc(Nc2cc(C3CCN(C4COC4)CC3)cc(N3CCC(F)(F)C3)n2)c1,Population Apoptotic (%),[1],40.82% and 36.11%
same,Population Fragmented Nuclei (%),[1],3.13% and 0.79%
same,Population Healthy Nuclei (%),[1],84.07% and 70.87%
same,Population Hoechst High Intensity Objects (%),[1],0%
same,Population Membrane Permeable-Phenotype (%),[1],3.11% and 2.22%
same,Population Mitochondria Different-Phenotype (%),[1],0.62% and 8.89%
same,Population Mitotic Cells (%),[1],59.18% and 63.89%
same,Population Normal (%),[1],100%
same,Population Pyknosed Nuclei (%),[1],12.79% and 28.35%
same,Population Tubulin-Different-Phenotype (%),[1],4.35% and 2.22%
same,Population Apoptotic (%),[2],46.67% and 38.95%
same,Population Fragmented Nuclei (%),[2],9.07% and 13.15%
same,Population Healthy Nuclei (%),[2],64.38% and 42.25%
same,Population Hoechst High Intensity Objects (%),[2],0%
same,Population Membrane Permeable-Phenotype (%),[2],7.56% and 17.78%
same,Population Mitotic Cells (%),[2],53.33% and 61.05%
same,Population Normal (%),[2],100%
same,Population Pyknosed Nuclei (%),[2],26.55% and 44.6%
same,Population Tubulin-Different-Phenotype (%),[2],73.88% and 62.22%
same,Total Cell Count,[2],452 and 213
same,Population Apoptotic (%),[3],47.06% and 53.12%
same,Population Fragmented Nuclei (%),[3],3.81% and 2.05%
same,Population Healthy Nuclei (%),[3],82.57% and 76.03%
same,Population Hoechst High Intensity Objects (%),[3],0%
same,Population Membrane Permeable-Phenotype (%),[3],2.18% and 6.31%
same,Population Mitochondria Different-Phenotype (%),[3],0.49% and 8.11%
same,Population Mitotic Cells (%),[3],52.94% and 46.88%
same,Population Normal (%),[3],100%
same,Population Pyknosed Nuclei (%),[3],13.63% and 21.92%
same,Population Tubulin-Different-Phenotype (%),[3],2.67% and 3.6%
same,Population Apoptotic (%),[4],51.37% and 67.97%
same,Population Fragmented Nuclei (%),[4],11.21% and 9%
same,Population Healthy Nuclei (%),[4],50.11% and 30.33%
same,Population Hoechst High Intensity Objects (%),[4],0% and 0.47%
same,Population Membrane Permeable-Phenotype (%),[4],6.75% and 10.94%
same,Population Mitochondria Different-Phenotype (%),[4],21.94% and 51.56%
same,Population Mitotic Cells (%),[4],48.63% and 32.03%
same,Population Normal (%),[4],100% and 99.53%
same,Population Pyknosed Nuclei (%),[4],38.69% and 60.66%
same,Population Tubulin-Different-Phenotype (%),[4],58.65% and 40.62%
same,Total Cell Count,[4],473 and 212
same,Population Apoptotic (%),[5],55.7% and 66.67%
same,Population Fragmented Nuclei (%),[5],3.56% and 4.98%
same,Population Healthy Nuclei (%),[5],85.19% and 78.61%
same,Population Hoechst High Intensity Objects (%),[5],0.14% and 0%
same,Population Membrane Permeable-Phenotype (%),[5],1.84% and 5.06%
same,Population Mitochondria Different-Phenotype (%),[5],0.67% and 6.33%
same,Population Mitotic Cells (%),[5],44.3% and 33.33%
same,Population Normal (%),[5],99.86% and 100%
same,Population Pyknosed Nuclei (%),[5],11.25% and 16.42%
same,Population Tubulin-Different-Phenotype (%),[5],3.01% and 2.53%
same,Population Apoptotic (%),[6],68.72% and 75.36%
same,Population Fragmented Nuclei (%),[6],9.35% and 11.35%
same,Population Healthy Nuclei (%),[6],37.83% and 28.38%
same,Population Hoechst High Intensity Objects (%),[6],0.22% and 0%
same,Population Mitochondria Different-Phenotype (%),[6],37.93% and 24.62%
same,Population Mitotic Cells (%),[6],31.28% and 24.64%
same,Population Normal (%),[6],99.78% and 100%
same,Population Pyknosed Nuclei (%),[6],52.83% and 60.26%
same,Population Tubulin-Different-Phenotype (%),[6],56.9% and 30.77%
same,Total Cell Count,[6],461 and 229
O=C(Nc1cc(C(F)(F)F)ccc1N1CCCCC1)c1ccncc1,Population Apoptotic (%),[1],66.67% and 37.5%
same,Population Fragmented Nuclei (%),[1],2.62% and 1.94%
same,Population Healthy Nuclei (%),[1],90.31% and 82.58%
same,Population Hoechst High Intensity Objects (%),[1],0%
same,Population Membrane Permeable-Phenotype (%),[1],1.74% and 3.12%
same,Population Mitochondria Different-Phenotype (%),[1],0% and 2.34%
same,Population Mitotic Cells (%),[1],33.33% and 62.5%
same,Population Normal (%),[1],100%
same,Population Pyknosed Nuclei (%),[1],7.07% and 15.48%
same,Population Tubulin-Different-Phenotype (%),[1],1.16% and 0.78%
same,Total Cell Count,[1],382 and 155
same,Population Apoptotic (%),[2],32.65% and 31.25%
same,Population Fragmented Nuclei (%),[2],1.78% and 5.19%
same,Population Healthy Nuclei (%),[2],87.31% and 74.03%
same,Population Hoechst High Intensity Objects (%),[2],0%
same,Population Membrane Permeable-Phenotype (%),[2],2.81% and 6.14%
same,Population Mitotic Cells (%),[2],67.35% and 68.75%
same,Population Normal (%),[2],100%
same,Population Pyknosed Nuclei (%),[2],10.91% and 20.78%
same,Population Tubulin-Different-Phenotype (%),[2],6.89% and 7.89%
same,Total Cell Count,[2],449 and 154
same,Population Apoptotic (%),[3],24.39% and 47.37%
same,Population Fragmented Nuclei (%),[3],2.34% and 1.57%
same,Population Healthy Nuclei (%),[3],89.65% and 88.48%
same,Population Hoechst High Intensity Objects (%),[3],0%
same,Population Membrane Permeable-Phenotype (%),[3],0.65% and 1.78%
same,Population Mitochondria Different-Phenotype (%),[3],0.22% and 4.73%
same,Population Mitotic Cells (%),[3],75.61% and 52.63%
same,Population Normal (%),[3],100%
same,Population Pyknosed Nuclei (%),[3],8.01% and 9.95%
same,Population Tubulin-Different-Phenotype (%),[3],1.09% and 0.59%
same,Total Cell Count,[3],512 and 191
same,Population Apoptotic (%),[4],35.62% and 25.81%
same,Population Fragmented Nuclei (%),[4],1.19% and 3.28%
same,Population Healthy Nuclei (%),[4],86.37% and 79.78%
same,Population Hoechst High Intensity Objects (%),[4],0%
same,Population Membrane Permeable-Phenotype (%),[4],1.18% and 2.05%
same,Population Mitotic Cells (%),[4],64.38% and 74.19%
same,Population Normal (%),[4],100%
same,Population Pyknosed Nuclei (%),[4],12.44% and 16.94%
same,Population Tubulin-Different-Phenotype (%),[4],5.13% and 1.37%
same,Population Apoptotic (%),[5],36.36% and 35.71%
same,Population Fragmented Nuclei (%),[5],3.47% and 3.02%
same,Population Healthy Nuclei (%),[5],86.98% and 88.52%
same,Population Hoechst High Intensity Objects (%),[5],0%
same,Population Membrane Permeable-Phenotype (%),[5],1% and 4.1%
same,Population Mitochondria Different-Phenotype (%),[5],0.37% and 3.75%
same,Population Mitotic Cells (%),[5],63.64% and 64.29%
same,Population Normal (%),[5],100%
same,Population Pyknosed Nuclei (%),[5],9.54% and 8.46%
same,Population Tubulin-Different-Phenotype (%),[5],1.37% and 2.05%
same,Total Cell Count,[5],922 and 331
same,Population Apoptotic (%),[6],47.54% and 53.06%
same,Population Fragmented Nuclei (%),[6],2.11% and 4.76%
same,Population Healthy Nuclei (%),[6],86.22% and 78.57%
same,Population Hoechst High Intensity Objects (%),[6],0.19% and 0%
same,Population Membrane Permeable-Phenotype (%),[6],1.66% and 1.73%
same,Population Mitotic Cells (%),[6],52.46% and 46.94%
same,Population Normal (%),[6],99.81% and 100%
same,Population Pyknosed Nuclei (%),[6],11.67% and 16.67%
same,Population Tubulin-Different-Phenotype (%),[6],4.55% and 3.03%
